Source: ChEMBL document CHEMBL1137351, “Discovery of conformationally constrained tetracyclic compounds as potent hepatitis C virus NS5B RNA polymerase inhibitors” (J Med Chem, 2006)

Key:
[1] = molecular target: RNA-directed RNA polymerase (Hepacivirus hominis, UniProt O39930); test: Inhibition of HCV NS5B RNA polymerase
[2] = test system: Huh-5-2; test: Inhibition of replication of HCV 1b BK RNA in Huh5-2 cells in presence of 10% fetal calf serum; assay type: functional, cell-based, Hepacivirus hominis; details: Homo sapiens, genotype 1b BK
Summary of the method: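 Huh-5-2 cells carrying the HCV replicon, assayed in medium with 10% FCS. EC50 is the mean of three independent experiments, with standard deviations within 30% of the mean.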

[3] = test system: Caco-2; test: Cytotoxicity against Caco-2 cells; assay type: functional; details: Homo sapiens
[4] = (§1) Permeability across Caco-2 cells; assay type: ADME, cell-based; details: human, read-out: permeability
[5] = test system: Huh-5-2; test: Inhibition of replication of HCV 1b BK RNA in Huh5-2 cells in presence of 10% fetal calf serum and 4% human serum albumin; assay type: functional, cell-based, Hepacivirus hominis; details: genotype 1b BK
Summary of the method: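 Huh-5-2 replicon cells in medium with 10% FCS plus 4% human serum albumin. EC50 is the average of two experiments.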

[6] = test system: Caco-2; test: as §1; assay type: ADME, cell-based; details: human

RNA-directed RNA polymerase, sequence (O39930 whole entry): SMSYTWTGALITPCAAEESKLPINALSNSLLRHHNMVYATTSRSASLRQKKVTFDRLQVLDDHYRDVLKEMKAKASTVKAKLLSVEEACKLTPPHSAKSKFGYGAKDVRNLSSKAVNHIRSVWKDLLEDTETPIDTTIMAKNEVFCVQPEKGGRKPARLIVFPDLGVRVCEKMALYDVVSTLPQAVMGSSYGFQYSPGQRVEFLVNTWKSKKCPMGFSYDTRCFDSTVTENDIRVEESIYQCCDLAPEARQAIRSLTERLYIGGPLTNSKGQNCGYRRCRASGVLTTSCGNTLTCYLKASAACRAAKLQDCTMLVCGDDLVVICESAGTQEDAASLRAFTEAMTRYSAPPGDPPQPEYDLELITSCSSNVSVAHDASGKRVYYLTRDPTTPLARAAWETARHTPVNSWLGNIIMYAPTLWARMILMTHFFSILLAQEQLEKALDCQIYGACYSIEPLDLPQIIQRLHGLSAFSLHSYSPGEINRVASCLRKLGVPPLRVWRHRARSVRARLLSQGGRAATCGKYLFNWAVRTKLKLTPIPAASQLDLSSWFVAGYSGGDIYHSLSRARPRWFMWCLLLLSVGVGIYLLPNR

Structure (SMILES)	IC50 [1]	EC50 [2]	CC50 [3]	Papp [4]	EC50 [5]	Activity [6]
Cl.O=C(O)c1ccc2c(C3CCCCC3)c3n(c2c1)CCNc1ccccc1-3	21 nM	570 nM	> 20000 nM	55.9 ×10⁻⁶ cm/s	> 10000 nM	–
Cl.Cl.O=C(O)c1ccc2c(C3CCCCC3)c3n(c2c1)CCN(CCN1CCCCC1)c1ccccc1-3	9 nM	35 nM	> 20000 nM	18.6 ×10⁻⁶ cm/s	84 nM	–
CN(C)CCN1CCn2c(c(C3CCCCC3)c3ccc(C(=O)O)cc32)-c2ccccc21.Cl.Cl	18 nM	53 nM	> 20000 nM	19.2 ×10⁻⁶ cm/s	200 nM	–
CN1CCn2c(c(C3CCCCC3)c3ccc(C(=O)O)cc32)-c2ccccc21	19 nM	590 nM	> 20000 nM	–	6500 nM	Active
O=C(O)c1ccc2c(C3CCCCC3)c3n(c2c1)CCSc1ccccc1-3	38 nM	1400 nM	–	–	–	–
CC(C)N1CCn2c(c(C3CCCCC3)c3ccc(C(=O)O)cc32)-c2ccccc21	36 nM	1500 nM	> 20000 nM	–	–	Active
O=C(O)c1ccc2c(C3CCCCC3)c3n(c2c1)CCCc1ccccc1-3	77 nM	3000 nM	–	–	–	–
O=C(O)c1ccc2c(C3CCCCC3)c3n(c2c1)CCN(CCc1ccccc1)c1ccccc1-3	26 nM	310 nM	> 20000 nM	–	–	Active
Cn1c(-c2ccc(OCc3ccccc3)cc2)c(C2CCCCC2)c2ccc(C(=O)O)cc21	120 nM	–	–	–	–	–
CC(=O)N1CCn2c(c(C3CCCCC3)c3ccc(C(=O)O)cc32)-c2ccccc21	120 nM	1100 nM	> 20000 nM	–	–	Active
O=C(O)c1ccc2c(C3CCCCC3)c3n(c2c1)Cc1ccccc1-3	210 nM	> 10000 nM	–	–	–	–
O=C(O)c1ccc2c(C3CCCCC3)c3n(c2c1)CCc1ccccc1-3	140 nM	6000 nM	–	–	–	–
CN(C)C(=O)CN1CCn2c(c(C3CCCCC3)c3ccc(C(=O)O)cc32)-c2ccccc21	24 nM	210 nM	> 20000 nM	51.9 ×10⁻⁶ cm/s	4300 nM	–
O=C(O)c1ccc2c(C3CCCCC3)c3n(c2c1)CCOc1cc(OCc2ccccc2)ccc1-3	17 nM	–	–	–	–	–
O=C(O)c1ccc2c(C3CCCCC3)c3n(c2c1)CCOc1ccccc1-3	26 nM	860 nM	–	–	–	–
O=C(O)c1ccc2c(C3CCCCC3)c3n(c2c1)COc1ccccc1-3	140 nM	4200 nM	–	–	–	–
O=C(O)c1ccc2c(C3CCCCC3)c3n(c2c1)CCN(Cc1ccccc1)c1ccccc1-3	41 nM	550 nM	> 20000 nM	–	–	Active
